ChEMBL document CHEMBL1212776, “Novel ambler class A carbapenem-hydrolyzing beta-lactamase from a Pseudomonas fluorescens isolate from the Seine River, Paris, France” (Antimicrob Agents Chemother, 2010)
Converted amounts (≈) assume the structure as drawn.

B1: Beta-lactamase (Pseudomonas fluorescens), D2WFL1 (protein)
chain: MARPSKLALSFSLLLPFLPFTSFAETWPQGDIARQKIVKLEKDFGGRIGVSAIDTGANRTFDFRADERFPLCSSFKGFLAGAVLSHSQQQEGLLEKRIDYKNRVMEPHSPISAQHSSTGMTVAQLAAAALQYSDNGATNLLLENVLGGPAGMTTFMRTLGDTTFRLDRWELELNSAIPGDDRDTSTPHAIARSLQKIALGEALQTAPRQQLVDWLIGNTTGGARIRAGVPVEWVVGDKTGTCGVYGTANDYAVIWPKTSAPIVLAIYTAKPNKEDKHSDAVIAEVTRAVLESFE

Experiments:
[1] = test system: Pseudomonas fluorescens; assay: Antimicrobial activity against Pseudomonas fluorescens isolate PF-1 expressing beta-lactamase BIC-1 by Etest; format: functional
In short: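 MIC for isolate PF-1 by Etest, interpreted per CLSI recommendations. Cultures grown in Trypticase soy broth, 37°C, 18 h.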

[2] = test system: Escherichia coli; assay: Antimicrobial activity against Escherichia coli DH10B by Etest; format: functional
In short: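 MIC by Etest, interpreted per CLSI recommendations. Reference strain E. coli DH10B without recombinant plasmid; cultures grown in Trypticase soy broth at 37°C for 18 h.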

[3] = test system: Pseudomonas fluorescens; assay: Activity at Pseudomonas fluorescens PF-1 beta-lactamase BIC-1 expressed in Escherichia coli DH10B carrying pSau1
[4] = test system: Escherichia coli; assay: Antimicrobial activity against Escherichia coli DH10B harbouring recombinant plasmid pSau1 expressing beta-lactamase BIC-1 from Pseudomonas fluorescens PF-1 by Etest; format: functional
[5] = test system: Escherichia coli; assay: Antimicrobial activity against Escherichia coli DH10B by Etest in presence of 4 ug/ml of clavulanic acid; format: functional
In short: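 Etest MIC with clavulanic acid held at a fixed 4 μg/ml alongside the β-lactam, read per CLSI recommendations. Strain E. coli DH10B; cultures grown in TS broth at 37°C for 18 h.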

[6] = test system: Pseudomonas fluorescens; assay: Antimicrobial activity against Pseudomonas fluorescens isolate PF-1 expressing beta-lactamase BIC-1 by Etest in presence of 4 ug/ml of clavulanic acid; format: functional
In short: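 MIC for isolate PF-1 by Etest, with clavulanic acid held at a fixed 4 μg/ml and the β-lactam varied. Interpreted per CLSI recommendations.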

[7] = test system: Escherichia coli; assay: Antimicrobial activity against Escherichia coli DH10B harbouring recombinant plasmid pSau1 expressing beta-lactamase BIC-1 from Pseudomonas fluorescens PF-1 by Etest in presence of 4 ug/ml of clavulanic acid; format: functional
[8] = Inhibition of Pseudomonas fluorescens PF-1 beta-lactamase BIC-1 expressed in Escherichia coli DH10B carrying pSau1
In short: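 BIC-1 purified from E. coli DH10B(pSau1) lysate by S-Sepharose flowthrough, then Q-Sepharose with a 0–500 mM NaCl gradient. Enzyme preincubated with varied inhibitor (clavulanate, tazobactam or sulbactam) for 3 min at 30°C. Then 100 μM benzylpenicillin added. IC50 is the inhibitor concentration halving the hydrolysis rate.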

[9] = biological target: Carbapenem-hydrolyzing beta-lactamase KPC (Klebsiella pneumoniae, UniProt Q9F663); assay: Inhibition of carbapenem-resistant Klebsiella pneumoniae carbepenem-hydrolyzing beta-lactamase KPC-1
Carbapenem-hydrolyzing beta-lactamase KPC, sequence (Q9F663 whole entry): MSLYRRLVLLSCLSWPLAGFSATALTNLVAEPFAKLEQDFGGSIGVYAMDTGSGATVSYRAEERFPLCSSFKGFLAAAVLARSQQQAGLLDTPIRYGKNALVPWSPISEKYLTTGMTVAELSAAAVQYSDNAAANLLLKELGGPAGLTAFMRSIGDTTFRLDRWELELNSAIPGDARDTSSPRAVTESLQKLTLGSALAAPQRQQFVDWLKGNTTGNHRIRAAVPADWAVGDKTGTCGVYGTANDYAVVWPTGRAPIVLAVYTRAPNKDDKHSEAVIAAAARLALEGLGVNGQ

[10] = substrate: C[C@H]1[C@H](NC(=O)/C(=N\OC(C)(C)C(=O)O)c2csc(N)n2)C(=O)N1S(=O)(=O)O; assay: (§1) Ratio of Kcat to Km of Pseudomonas fluorescens PF-1 beta-lactamase BIC-1 expressed in Escherichia coli DH10B using nitrocefin hydrolysis
In short: (§2)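 Cells from overnight 37°C TS broth culture with amoxicillin and kanamycin were sonicated. Enzyme purified by S-Sepharose (malonate pH 6.1), then Q-Sepharose (bis-Tris pH 7.2, 0–500 mM NaCl gradient), and dialyzed into 50 mM sodium phosphate pH 7. kcat and Km measured on the purified enzyme. Values are means of three independent experiments; SD within 10%.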

[11] = substrate: O=C(Cc1cccs1)N[C@@H]1C(=O)N2C(C(=O)[O-])=C(C[n+]3ccccc3)CS[C@H]12; assay: as §1; in short: as §2
[12] = substrate: Cc1onc(-c2ccccc2)c1C(=O)N[C@@H]1C(=O)N2[C@@H]1SC(C)(C)[C@@H]2C(=O)O; assay: as §1; in short: as §2
[13] = substrate: CO/N=C(\C(=O)N[C@@H]1C(=O)N2C(C(=O)O)=C(COC(N)=O)CS[C@H]12)c1ccco1; assay: as §1; in short: as §2
[14] = substrate: CO[C@@]1(NC(=O)C(C(=O)O)c2ccc(O)cc2)C(=O)N2C(C(=O)O)=C(CSc3nnnn3C)CO[C@@H]21; assay: as §1; in short: as §2
[15] = substrate: CCN1CCN(C(=O)N[C@@H](C(=O)N[C@@H]2C(=O)N3[C@@H]2SC(C)(C)[C@@H]3C(=O)O)c2ccccc2)C(=O)C1=O; assay: as §1; in short: as §2
[16] = substrate: C[C@@H](O)[C@H]1C(=O)N2C(C(=O)O)=C(S[C@@H]3CN[C@H](C(=O)N(C)C)C3)[C@H](C)[C@H]12; assay: as §1; in short: as §2
[17] = substrate: CC1(C)S[C@@H]2[C@H](NC(=O)[C@H](C(=O)O)c3ccsc3)C(=O)N2[C@H]1C(=O)O; assay: as §1; in short: as §2
[18] = substrate: CO/N=C(\C(=O)N[C@@H]1C(=O)N2C(C(=O)O)=C(COC(C)=O)CS[C@H]12)c1csc(N)n1; assay: as §1; in short: as §2
[19] = substrate: CO[C@@]1(NC(=O)Cc2cccs2)C(=O)N2C(C(=O)O)=C(COC(N)=O)CS[C@@H]21; assay: as §1; in short: as §2
[20] = substrate: CC1(C)S[C@@H]2[C@H](NC(=O)[C@H](N)c3ccccc3)C(=O)N2[C@H]1C(=O)O; assay: as §1; in short: as §2
[21] = substrate: CC(=O)OCC1=C(C(=O)O)N2C(=O)[C@@H](NC(=O)Cc3cccs3)[C@H]2SC1; assay: as §1; in short: as §2
[22] = substrate: C[C@@H](O)[C@H]1C(=O)N2C(C(=O)O)=C(S[C@@H]3CN[C@H](C(=O)Nc4cccc(C(=O)O)c4)C3)[C@H](C)[C@H]12; assay: as §1; in short: as §2
[23] = substrate: C[C@@H](O)[C@H]1C(=O)N2C(C(=O)O)=C(SCCNC=N)C[C@H]12; assay: as §1; in short: as §2
[24] = substrate: CC1(C)S[C@@H]2[C@H](NC(=O)Cc3ccccc3)C(=O)N2[C@H]1C(=O)O; assay: as §1; in short: as §2

Row | Molecule | MIC [1] | MIC [2] | Km [3] | kcat [3] | MIC [4] | other results
1 | C[C@@H](O)[C@H]1C(=O)N2C(C(=O)O)=C(S[C@@H]3CN[C@H](C(=O)Nc4cccc(C(=O)O)c4)C3)[C@H](C)[C@H]12 | > 16 mg/L | 0.12 mg/L (≈ 0.252 µM) | 10 µM | 2 s⁻¹ | 0.25 mg/L | –
2 | CO/N=C(\C(=O)N[C@@H]1C(=O)N2C(C(=O)[O-])=C(C[N+]3(C)CCCC3)CS[C@H]12)c1csc(N)n1 | > 16 mg/L | – | – | – | 0.12 mg/L | –
3 | CC1(C)S[C@@H]2[C@H](NC(=O)Cc3ccccc3)C(=O)N2[C@H]1C(=O)O | – | – | 48 µM | 31 s⁻¹ | – | –
4 | CC1(C)S[C@@H]2[C@H](NC(=O)[C@H](N)c3ccccc3)C(=O)N2[C@H]1C(=O)O | – | – | 1150 µM | 185 s⁻¹ | – | –
5 | Cc1onc(-c2ccccc2)c1C(=O)N[C@@H]1C(=O)N2[C@@H]1SC(C)(C)[C@@H]2C(=O)O | – | – | 110 µM | 15 s⁻¹ | – | –
6 | O=C(Cc1cccs1)N[C@@H]1C(=O)N2C(C(=O)[O-])=C(C[n+]3ccccc3)CS[C@H]12 | – | – | 770 µM | 170 s⁻¹ | – | –
7 | CC1(C)S[C@@H]2[C@H](NC(=O)[C@H](N)c3ccc(O)cc3)C(=O)N2[C@H]1C(=O)O [AMOXICILLIN] | > 256 mg/L | 4 mg/L (≈ 10.9 µM) | – | – | > 256 mg/L | MIC [5]: 4 mg/L; MIC [6]: > 256 mg/L; MIC [7]: 16 mg/L
8 | C[C@H]1[C@H](NC(=O)/C(=N\OC(C)(C)C(=O)O)c2csc(N)n2)C(=O)N1S(=O)(=O)O [AZTREONAM] | > 256 mg/L | – | > 1000 µM | 35 s⁻¹ | 16 mg/L | –
9 | CO/N=C(\C(=O)N[C@@H]1C(=O)N2C(C(=O)O)=C(COC(C)=O)CS[C@H]12)c1csc(N)n1 [CEFOTAXIME] | > 32 mg/L | 0.12 mg/L (≈ 0.263 µM) | 2200 µM | 20 s⁻¹ | 0.5 mg/L | –
10 | CO[C@@]1(NC(=O)Cc2cccs2)C(=O)N2C(C(=O)O)=C(COC(N)=O)CS[C@@H]21 [CEFOXITIN] | > 256 mg/L | 1 mg/L (≈ 2.34 µM) | 825 µM | 1 s⁻¹ | 4 mg/L | –
11 | CC(C)(O/N=C(\C(=O)N[C@@H]1C(=O)N2C(C(=O)[O-])=C(C[n+]3ccccc3)CS[C@H]12)c1csc(N)n1)C(=O)O [CEFTAZIDIME] | 2 mg/L (≈ 3.66 µM) | 0.5 mg/L (≈ 0.915 µM) | – | – | 0.5 mg/L | –
12 | CO/N=C(\C(=O)N[C@@H]1C(=O)N2C(C(=O)O)=C(COC(N)=O)CS[C@H]12)c1ccco1 [CEFUROXIME] | > 256 mg/L | 0.5 mg/L (≈ 1.18 µM) | > 1000 µM | 9 s⁻¹ | 16 mg/L | –
13 | CC(=O)OCC1=C(C(=O)O)N2C(=O)[C@@H](NC(=O)Cc3cccs3)[C@H]2SC1 [CEPHALOTHIN] | > 256 mg/L | 2 mg/L (≈ 5.04 µM) | 550 µM | 250 s⁻¹ | 128 mg/L | –
14 | O=C(O)[C@H]1/C(=C/CO)O[C@@H]2CC(=O)N21 [CLAVULANIC ACID] | – | – | – | – | – | IC50 [8]: 30 µM; IC50 [9]: 10.5 µM
15 | C[C@@H](O)[C@H]1C(=O)N2C(C(=O)O)=C(SCCNC=N)C[C@H]12 [IMIPENEM ANHYDROUS] | > 16 mg/L | – | 300 µM | 50 s⁻¹ | – | MIC [5]: 0.12 mg/L; MIC [6]: > 16 mg/L
16 | C[C@@H](O)[C@H]1C(=O)N2C(C(=O)O)=C(S[C@@H]3CN[C@H](C(=O)N(C)C)C3)[C@H](C)[C@H]12 [MEROPENEM] | > 16 mg/L | 0.12 mg/L (≈ 0.313 µM) | 12 µM | 1 s⁻¹ | 0.25 mg/L | –
17 | CO[C@@]1(NC(=O)C(C(=O)O)c2ccc(O)cc2)C(=O)N2C(C(=O)O)=C(CSc3nnnn3C)CO[C@@H]21 (some centres undefined) [MOXALACTAM] | > 256 mg/L | 0.12 mg/L (≈ 0.231 µM) | 1700 µM | 3 s⁻¹ | 0.12 mg/L | –
18 | CCN1CCN(C(=O)N[C@@H](C(=O)N[C@@H]2C(=O)N3[C@@H]2SC(C)(C)[C@@H]3C(=O)O)c2ccccc2)C(=O)C1=O [PIPERACILLIN] | 4 mg/L (≈ 7.73 µM) | 1 mg/L (≈ 1.93 µM) | 175 µM | 40 s⁻¹ | 256 mg/L | –
19 | C[C@]1(Cn2ccnn2)[C@H](C(=O)O)N2C(=O)C[C@H]2S1(=O)=O [TAZOBACTAM] | – | – | – | – | – | IC50 [8]: 6.5 µM
20 | CC1(C)S[C@@H]2[C@H](NC(=O)[C@H](C(=O)O)c3ccsc3)C(=O)N2[C@H]1C(=O)O [TICARCILLIN] | > 256 mg/L | 4 mg/L (≈ 10.4 µM) | 250 µM | 15 s⁻¹ | > 256 mg/L | MIC [5]: 4 mg/L; MIC [6]: > 256 mg/L; MIC [7]: 128 mg/L
21 | B1 | – | – | – | – | – | kcat/Km [10]: < 35000 M⁻¹ s⁻¹; kcat/Km [11]: 220000 M⁻¹ s⁻¹; kcat/Km [12]: 100000 M⁻¹ s⁻¹; kcat/Km [13]: < 9000 M⁻¹ s⁻¹; kcat/Km [14]: 1000 M⁻¹ s⁻¹; kcat/Km [15]: 210000 M⁻¹ s⁻¹; kcat/Km [16]: 80000 M⁻¹ s⁻¹; kcat/Km [17]: 60000 M⁻¹ s⁻¹; kcat/Km [18]: 9000 M⁻¹ s⁻¹; kcat/Km [19]: 1000 M⁻¹ s⁻¹; kcat/Km [20]: 160000 M⁻¹ s⁻¹; kcat/Km [21]: 500000 M⁻¹ s⁻¹; kcat/Km [22]: 200000 M⁻¹ s⁻¹; kcat/Km [23]: 170000 M⁻¹ s⁻¹; kcat/Km [24]: 660000 M⁻¹ s⁻¹
